Laboratory results as given in ChEMBL document CHEMBL4715718, “Methyl Protodioscin, a Steroidal Saponin, Inhibits Neointima Formation in Vitro and in Vivo” (J Nat Prod, 2016).
The source made the active and inactive calls. The rule behind the calls is not given here.

Assays:
[1] = Antiproliferative activity against rat A7r5 cells assessed as reduction in cell viability after 24 hrs by MTT assay; conditions: A7R5, 24 h
A7R5 [2] = assay: Induction of cell cycle arrest in rat A7r5 cells assessed as accumulation of cells at G0/G1 phase at 3 to 9 uM after 18 hrs by PI/RNase A staining based flow cytometric analysis; assay type: functional; conditions: dose 3-9 µM
A7R5 [3] = assay: Induction of apoptosis in rat A7r5 cells assessed as effect on Bax protein expression at 3 to 9 uM after 24 hrs by Western blot analysis; assay type: functional, cell-based; conditions: dose 3-9 µM
In short: (§1)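 Bax and Bcl-2 in A7r5 cells are immunoblotted after treatment (3, 6 and 9 μM, 24 h) in culture medium. Lysis in SDS/DTT/Tris buffer pH 6.8 at 95 °C, then SDS-PAGE and PVDF. Bands are given relative to the 10% FBS control, and the Bax/Bcl-2 ratio is computed. Triplicate; one-way ANOVA.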

A7R5 [4] = assay: Induction of apoptosis in rat A7r5 cells assessed as effect on Bcl2 protein expression at 3 to 9 uM after 24 hrs by Western blot analysis; assay type: functional, cell-based; conditions: dose 3-9 µM; in short: as §1
A7R5 [5] = assay: Induction of apoptosis in rat A7r5 cells assessed as effect on Bax/Bcl2 expression ratio at 3 to 9 uM measured after 24 hrs by Western blot analysis; assay type: functional, cell-based; conditions: dose 3-9 µM; in short: as §1
A7R5 [6] = assay: Induction of apoptosis in rat A7r5 cells assessed as change in sub-G1 phase at 3 to 9 uM after 24 hrs by PI/RNase A staining based flow cytometric analysis; assay type: functional, cell-based; conditions: dose 3-9 µM
In short: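 A7r5 cells were plated at 1.0 × 10^5 per 10 cm dish and exposed to graded concentrations in DMEM with 10% FBS. They were trypsinized, fixed in ice-cold 70% ethanol overnight at −20 °C, then stained with PI/Triton X-100/RNase A at 37 °C for at least 30 min in the dark. Sub-G1, G0/G1, S and G2/M fractions were read by FACScan. Control: 10% FBS; n = 3.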

Rattus norvegicus [7] = assay: Inhibition of neointima formation index of injured vessel in rat model of balloon injury induced neointimal hyperplasia at 3 to 6 uM administered as extravascular treatment and measured after 2 weeks by hematoxylin and eosin Y staining based histopathological analysis; assay type: functional; conditions: dose 3-6 µM
In short: (§2)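 Male rats (3–4 months, 300–350 g) were randomized into four groups: sham, balloon injury + PBS, and balloon injury + 3 μM or 6 μM compound. PBS or compound was given extravascularly in ice-cold 30% (w/v) pluronic F-127 gel. Arterial sections 5–10 μm thick (6 per block) were stained with hematoxylin and eosin Y. Intima, media and lumen areas and the intima/media ratio were measured by image analysis.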

Rattus norvegicus [8] = assay: Reduction in ADAM15 protein expression in VSMCs and injured arteries in rat model of balloon injury induced neointimal hyperplasia at 3 to 6 uM administered as extravascular treatment and measured after 2 weeks by Western blot analysis; assay type: functional; conditions: dose 3-6 µM
[9] = biological target: T1, Disintegrin and metalloproteinase domain-containing protein 15 (Rattus norvegicus) (UniProt Q9QYV0); assay: Inhibition of ADAM15-mediated FAK phosphorylation in rat A7r5 cells at 3 to 9 uM after 24 hrs by western blot analysis; assay type: cell-based; conditions: dose 3-9 µM
T1 sequence (whole entry): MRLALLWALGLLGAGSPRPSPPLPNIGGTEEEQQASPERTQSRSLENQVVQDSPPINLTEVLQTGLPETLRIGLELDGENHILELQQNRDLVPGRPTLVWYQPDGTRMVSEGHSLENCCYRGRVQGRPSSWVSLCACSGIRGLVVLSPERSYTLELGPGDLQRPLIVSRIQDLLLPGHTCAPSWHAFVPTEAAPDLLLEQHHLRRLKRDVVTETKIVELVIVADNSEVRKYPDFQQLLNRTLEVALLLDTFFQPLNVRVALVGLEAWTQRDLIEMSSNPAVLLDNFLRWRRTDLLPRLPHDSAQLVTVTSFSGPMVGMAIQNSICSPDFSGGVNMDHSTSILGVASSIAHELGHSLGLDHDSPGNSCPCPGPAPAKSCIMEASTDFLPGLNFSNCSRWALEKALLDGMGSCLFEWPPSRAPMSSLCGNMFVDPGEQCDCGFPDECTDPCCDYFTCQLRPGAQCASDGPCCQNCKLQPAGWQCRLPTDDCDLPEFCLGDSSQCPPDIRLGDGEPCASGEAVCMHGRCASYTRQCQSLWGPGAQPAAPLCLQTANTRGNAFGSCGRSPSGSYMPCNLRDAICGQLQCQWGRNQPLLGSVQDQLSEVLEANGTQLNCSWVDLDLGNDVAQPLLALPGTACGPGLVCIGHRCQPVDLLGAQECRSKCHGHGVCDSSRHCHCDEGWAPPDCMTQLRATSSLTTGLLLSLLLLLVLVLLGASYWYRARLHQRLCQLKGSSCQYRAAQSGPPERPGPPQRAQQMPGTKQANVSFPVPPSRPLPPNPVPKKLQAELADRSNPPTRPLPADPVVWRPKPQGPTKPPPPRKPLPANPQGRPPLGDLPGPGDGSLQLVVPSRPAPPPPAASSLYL
In short: (§3)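 A7r5 rat aortic smooth muscle cells (DMEM, 10% FBS, 37 °C, 5% CO2) treated with 3, 6 or 9 μM in culture medium for 24 h. Lysed in 2% SDS/50 mM DTT/62.5 mM Tris-HCl pH 6.8 at 95 °C for 5 min. SDS-PAGE, PVDF transfer, 5% milk block, HRP secondary. Band expressed as % of control; mean ± SD, n = 3, one-way ANOVA.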

A7R5 [10] = assay: Down regulation of ERK2 expression in rat A7r5 cells at 3 to 9 uM after 24 hrs by Western blot analysis; assay type: functional, cell-based; conditions: dose 3-9 µM; in short: as §3
A7R5 [11] = assay: Down regulation of AKT expression in rat A7r5 cells at 3 to 9 uM after 24 hrs by Western blot analysis; assay type: functional, cell-based; conditions: dose 3-9 µM; in short: as §3
A7R5 [12] = assay: Down regulation of ADAM15 protein translational level in rat A7r5 cells at 9 uM after 24 hrs by Western blot analysis; assay type: functional, cell-based; in short: as §3
A7R5 [13] = assay: Down regulation of FAK expression in rat A7r5 cells at 3 to 9 uM after 24 hrs by Western blot analysis; assay type: functional, cell-based; conditions: dose 3-9 µM; in short: as §3
A7R5 [14] = assay: Down regulation of PI3K expression in rat A7r5 cells at 3 to 9 uM after 24 hrs by Western blot analysis; assay type: functional, cell-based; conditions: dose 3-9 µM; in short: as §3
A7R5 [15] = assay: Down regulation of ERK1 expression in rat A7r5 cells at 3 to 9 uM after 24 hrs by Western blot analysis; assay type: functional, cell-based; conditions: dose 3-9 µM; in short: as §3
A7R5 [16] = assay: Inhibition of cell migration in rat A7r5 cells at 6 to 9 uM after 16 hrs by crystal violet staining based transwell assay; assay type: functional; conditions: dose 6-9 µM
In short: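 Transwell, 8 μm pore: 1.2 × 10^4 A7r5 cells in the upper chamber attach for 2 h. The upper chamber then receives serum-free medium with compound, and the lower chamber 10% FBS medium with compound, for 16 h at 37 °C. Cells are fixed in formaldehyde, stained with crystal violet and counted in five random fields. Migration is given as % of control cell number.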

A7R5 [17] = assay: Inhibition of cell migration in rat A7r5 cells at 9 uM after 18 hrs by scratch wound healing assay; assay type: functional, cell-based
A7R5 [18] = assay: Down regulation of MMP-2 expression in rat A7r5 cells at 3 to 9 uM after 24 hrs by Western blot analysis; assay type: functional, cell-based; conditions: dose 3-9 µM; in short: as §3
A7R5 [19] = assay: Down regulation of MMP-9 expression in rat A7r5 cells at 3 to 9 uM after 24 hrs by Western blot analysis; assay type: functional, cell-based; conditions: dose 3-9 µM; in short: as §3
[20] = biological target: T1, Disintegrin and metalloproteinase domain-containing protein 15 (Rattus norvegicus); assay: Inhibition of ADAM15-mediated MMP-9 activity in rat A7r5 cells at 6 uM after 24 hrs by gelatin zymography; assay type: cell-based
In short: (§4)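 Conditioned medium came from A7r5 cells (1.0 × 10^5 per 10 cm dish) held 24 h with the compound in DMEM/10% FBS. It ran under nonreducing conditions on 10% SDS-PAGE with 0.1% gelatin. Gels were washed in 2.5% Triton X-100 for 1 h, developed at 37 °C in pH 8.0 Tris/10 mM CaCl2 buffer, then Coomassie stained and destained. Clear bands were quantified as % of control; n = 3.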

[21] = biological target: T1, Disintegrin and metalloproteinase domain-containing protein 15 (Rattus norvegicus); assay: Inhibition of ADAM15-mediated MMP-9 activity in rat A7r5 cells at 9 uM after 24 hrs by gelatin zymography; assay type: cell-based; in short: as §4
[22] = biological target: T1, Disintegrin and metalloproteinase domain-containing protein 15 (Rattus norvegicus); assay: Inhibition of ADAM15-mediated PI3K phosphorylation in rat A7r5 cells at 3 to 9 uM after 24 hrs by western blot analysis; assay type: cell-based; conditions: dose 3-9 µM; in short: as §3
[23] = biological target: T1, Disintegrin and metalloproteinase domain-containing protein 15 (Rattus norvegicus); assay: Inhibition of ADAM15-mediated AKT phosphorylation in rat A7r5 cells at 3 to 9 uM after 24 hrs by western blot analysis; assay type: cell-based; conditions: dose 3-9 µM; in short: as §3
[24] = biological target: T1, Disintegrin and metalloproteinase domain-containing protein 15 (Rattus norvegicus); assay: Inhibition of ADAM15-mediated ERK phosphorylation in rat A7r5 cells at 3 to 9 uM after 24 hrs by western blot analysis; assay type: cell-based; conditions: dose 3-9 µM; in short: as §3
[25] = (§5) Inhibition of neointima formation of injured vessel in rat model of balloon injury induced neointimal hyperplasia assessed as area of intima at 3 uM administered as extravascular treatment and measured after 2 weeks by hematoxylin and eosin Y staining based histopathological analysis (reference value: 3346.4 +/-556.7 um2); assay type: functional; in short: as §2
[26] = as §5, with “of media” for “of intima”, “value: 1462.7 +/-393.9” for “value: 3346.4 +/-556.7”; assay type: functional; in short: as §2
[27] = as §5, with “of lumen” for “of intima”, “value: 6809.1 +/-820.8” for “value: 3346.4 +/-556.7”; assay type: functional; in short: as §2
[28] = (§6) Inhibition of neointima formation of injured vessel in rat model of balloon injury induced neointimal hyperplasia assessed as ratio of area of intima-to-media at 3 uM administered as extravascular treatment and measured after 2 weeks by hematoxylin and eosin Y staining based histopathological analysis (reference value: 1.98 +/-0.36); assay type: functional; in short: as §2
[29] = as §5, with “at 6” for “at 3”; assay type: functional; in short: as §2
[30] = as §5, with “of media” for “of intima”, “at 6” for “at 3”, “value: 1462.7 +/-393.9” for “value: 3346.4 +/-556.7”; assay type: functional; in short: as §2
[31] = as §5, with “of lumen” for “of intima”, “at 6” for “at 3”, “value: 6809.1 +/-820.8” for “value: 3346.4 +/-556.7”; assay type: functional; in short: as §2
[32] = as §6, with “at 6” for “at 3”; assay type: functional; in short: as §2

CO[C@]1(CC[C@@H](C)CO[C@@H]2O[C@H](CO)[C@@H](O)[C@H](O)[C@H]2O)O[C@H]2C[C@H]3[C@@H]4CC=C5C[C@@H](O[C@@H]6O[C@H](CO)[C@@H](O[C@@H]7O[C@@H](C)[C@H](O)[C@@H](O)[C@H]7O)[C@H](O)[C@H]6O[C@@H]6O[C@@H](C)[C@H](O)[C@@H](O)[C@H]6O)CC[C@]5(C)[C@H]4CC[C@]3(C)[C@H]2[C@@H]1C [METHYLPROTODIOSCIN]
IC50 [1]: 9 µM
Activity (A7R5 [2]): Active
Activity (A7R5 [3]): inactive
Activity (A7R5 [4]): inactive
Activity (A7R5 [5]): inactive
Activity (A7R5 [6]): inactive
inhibition (Rattus norvegicus [7]): Active
inhibition (Rattus norvegicus [8]): Active
inhibition [9]: Active
inhibition (A7R5 [10]): Active
inhibition (A7R5 [11]): Active
inhibition (A7R5 [12]): Active
inhibition (A7R5 [13]): Active
inhibition (A7R5 [14]): Active
inhibition (A7R5 [15]): Active
inhibition (A7R5 [16]): Active
inhibition (A7R5 [17]): Active
inhibition (A7R5 [18]): Active
inhibition (A7R5 [19]): Active
inhibition [20]: Active
inhibition [21]: Active
inhibition [22]: Active
inhibition [23]: Active
inhibition [24]: Active
Activity [25]: 1828.4 um2
Activity [26]: 1902 um2
Activity [27]: 4730.4 um2
Ratio [28]: 0.92
Activity [29]: 912.4 um2
Activity [30]: 1164.2 um2
Activity [31]: 3076.6 um2
Ratio [32]: 0.34
